The M2OR odorant receptor database

Assays:
Settings in all cases: stereoisomer not certain
OR8U9 (Homo sapiens) = OR8U9 (Homo sapiens) (UniProt P0C7N5)
Method in brief: (§1)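 Transient luciferase assays in mammalian cell lines were common, though methods varied by source. The values come from published papers and their supplementary material, with extra details from the original authors when needed. Responsive refers to a measured signal the original authors judged statistically different from baseline, and non-responsive (inactive) to the remainder.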

OR9A2 (Homo sapiens) = OR9A2 (Homo sapiens) (UniProt Q8NGT5)
Sequence of OR9A2 (Homo sapiens) (Q8NGT5 whole entry): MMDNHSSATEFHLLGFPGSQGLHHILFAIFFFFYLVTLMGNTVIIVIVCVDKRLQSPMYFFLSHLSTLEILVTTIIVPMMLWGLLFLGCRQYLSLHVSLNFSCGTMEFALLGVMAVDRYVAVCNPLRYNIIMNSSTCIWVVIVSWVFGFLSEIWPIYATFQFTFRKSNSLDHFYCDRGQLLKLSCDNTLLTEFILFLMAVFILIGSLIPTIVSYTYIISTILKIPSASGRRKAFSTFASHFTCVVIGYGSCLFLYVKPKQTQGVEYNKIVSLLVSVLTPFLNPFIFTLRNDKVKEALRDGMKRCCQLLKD
Method in brief: as §1

OR9A4 (Homo sapiens) = OR9A4 (Homo sapiens) (UniProt Q8NGU2)
Sequence of OR9A4 (Homo sapiens) (Q8NGU2 whole entry): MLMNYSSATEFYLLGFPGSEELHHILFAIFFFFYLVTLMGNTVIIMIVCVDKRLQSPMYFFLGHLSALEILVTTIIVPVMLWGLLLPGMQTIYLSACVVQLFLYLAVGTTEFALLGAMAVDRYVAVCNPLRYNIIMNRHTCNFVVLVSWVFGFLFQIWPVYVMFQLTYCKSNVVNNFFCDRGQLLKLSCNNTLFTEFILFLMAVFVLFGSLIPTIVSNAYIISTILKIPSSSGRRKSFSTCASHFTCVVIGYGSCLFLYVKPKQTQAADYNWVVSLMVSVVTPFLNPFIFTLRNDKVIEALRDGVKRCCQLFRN
Method in brief: as §1

OR9G1 (Homo sapiens) = OR9G1 (Homo sapiens) (UniProt Q8NH87)
Sequence of OR9G1 (Homo sapiens) (Q8NH87 whole entry): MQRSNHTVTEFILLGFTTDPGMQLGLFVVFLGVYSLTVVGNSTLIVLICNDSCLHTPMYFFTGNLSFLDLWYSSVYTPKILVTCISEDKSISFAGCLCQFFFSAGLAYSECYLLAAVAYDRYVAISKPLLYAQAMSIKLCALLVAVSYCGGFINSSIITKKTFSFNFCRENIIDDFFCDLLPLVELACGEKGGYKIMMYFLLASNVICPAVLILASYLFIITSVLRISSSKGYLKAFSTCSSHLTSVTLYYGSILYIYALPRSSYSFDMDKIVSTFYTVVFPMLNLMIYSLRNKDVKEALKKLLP
Method in brief: as §1

OR9G4 (Homo sapiens) = OR9G4 (Homo sapiens) (UniProt Q8NGQ1)
Sequence of OR9G4 (Homo sapiens) (Q8NGQ1 whole entry): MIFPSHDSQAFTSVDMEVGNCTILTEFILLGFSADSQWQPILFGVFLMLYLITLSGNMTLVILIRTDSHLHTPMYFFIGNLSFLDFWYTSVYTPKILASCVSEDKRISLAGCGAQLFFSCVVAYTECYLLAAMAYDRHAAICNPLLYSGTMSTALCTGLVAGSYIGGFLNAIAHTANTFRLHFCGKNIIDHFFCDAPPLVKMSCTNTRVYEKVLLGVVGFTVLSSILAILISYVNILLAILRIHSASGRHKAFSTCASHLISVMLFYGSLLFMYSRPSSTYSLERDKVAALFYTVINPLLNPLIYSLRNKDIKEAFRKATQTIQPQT
Method in brief: as §1

OR8U9 T2A Q3H Q293R = test system: OR8U9 T2A Q3H Q293R
Method in brief: as §1

OR8U9 = test system: OR8U9
Sequence of OR8U9 (as listed by the source): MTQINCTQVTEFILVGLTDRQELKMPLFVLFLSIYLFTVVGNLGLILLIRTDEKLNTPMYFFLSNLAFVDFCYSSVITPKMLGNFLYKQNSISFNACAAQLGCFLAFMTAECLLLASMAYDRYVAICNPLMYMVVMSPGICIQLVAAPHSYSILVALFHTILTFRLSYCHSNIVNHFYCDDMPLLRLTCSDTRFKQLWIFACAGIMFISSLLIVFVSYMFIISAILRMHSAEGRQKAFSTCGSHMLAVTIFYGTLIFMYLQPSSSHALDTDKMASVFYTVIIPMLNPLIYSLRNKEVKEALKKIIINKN
Method in brief: as §1

OR9A2 C304Y = test system: OR9A2 C304Y
Sequence of OR9A2 C304Y (as listed by the source, stated change not applied): as the sequence (Q8NGT5 whole entry) above, with C304Y counted along it
Method in brief: as §1

OR9G4 H6Y N206D V222A = test system: OR9G4 H6Y N206D V222A
Method in brief: as §1

OR9G4 N206D V222A = test system: OR9G4 N206D V222A
Method in brief: as §1

Measured: odorant receptor agonist call;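 further: active if original authors judged signal statistically different from baseline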

Sequence of OR8U9 (Homo sapiens) (P0C7N5 whole entry): as the sequence (as listed by the source) above, with R293Q counted along it

Cc1c([N+](=O)[O-])c(C)c([N+](=O)[O-])c(C(C)(C)C)c1[N+](=O)[O-]
inactive: OR8U9 (Homo sapiens) | OR9A2 (Homo sapiens) | OR9A4 (Homo sapiens) | OR9G1 (Homo sapiens) | OR9G4 (Homo sapiens)

C=CCOC(=O)Cc1ccccc1
inactive: all assays above
